Test results reported in ChEMBL document CHEMBL2413013, “Triplex-forming ability of oligonucleotides containing 1-aryl-1,2,3-triazole nucleobases linked via a two atom-length spacer” (Bioorg Med Chem, 2013).

How the values were obtained:
[1] = Binding affinity to hairpin double stranded DNA CG base pair in sodium cacodylate buffer at pH 6.8 assessed as triplex-forming ability measuring melting temperature after by UV melting experiment
Procedure, shortened: (§1)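 TFO and hairpin dsDNA target, each strand at 1.89 μM final, in 10 mM sodium cacodylate (pH 6.8) with 100 mM KCl and 50 mM MgCl₂. Annealed in boiling water, then cooled slowly to 5 °C. Melting was followed at 260 nm from 5 to 90 °C at 0.5 °C/min. Tm was taken by the two-point average method, mean of three independent runs.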

[2] = Binding affinity to hairpin double stranded DNA AT base pair in sodium cacodylate buffer at pH 6.8 assessed as triplex-forming ability measuring melting temperature after by UV melting experiment; procedure, shortened: as §1
[3] = Binding affinity to hairpin double stranded DNA TA base pair in sodium cacodylate buffer at pH 6.8 assessed as triplex-forming ability measuring melting temperature after by UV melting experiment; procedure, shortened: as §1
[4] = Binding affinity to hairpin double stranded DNA GC base pair in sodium cacodylate buffer at pH 6.8 assessed as triplex-forming ability measuring melting temperature after by UV melting experiment; procedure, shortened: as §1

| Tm [1] [°C] | Tm [2] [°C] | Tm [3] [°C] | Tm [4] [°C] | Structure (SMILES) |
| --- | --- | --- | --- | --- |
| 23 | 19 | 23 | 20 | Cc1cn([C@H]2C[C@H](O[PH](OCCC#N)(OC[C@H]3O[C@@H](n4cc(C)c(=O)[nH]c4=O)C[C@@H]3O[PH](OCCC#N)(OC[C@H]3O[C@@H](n4cc(C)c(=O)[nH]c4=O)C[C@@H]3O[PH](OCCC#N)(OC[C@H]3O[C@@H](n4cc(C)c(=O)[nH]c4=O)C[C@@H]3O[PH](OCCC#N)(OC[C@H]3O[C@@H](n4cc(C)c(=O)[nH]c4=O)C[C@@H]3O[PH](OCCC#N)(OC(C)[C@H]3O[C@@H](n4ccc(N)nc4=O)C[C@@H]3O[PH](OCCC#N)(OC[C@H]3O[C@@H](n4cc(C)c(=O)[nH]c4=O)C[C@@H]3O[PH](OCCC#N)(OC[C@H]3O[C@@H](CCc4cn(-c5cccc(CO)c5)nn4)C[C@@H]3OP(=O)(O)OC[C@H]3O[C@@H](n4cc(C)c(=O)[nH]c4=O)C[C@@H]3O[PH](OCCC#N)(OC(C)[C@H]3O[C@@H](n4ccc(N)nc4=O)C[C@@H]3O[PH](OCCC#N)(OC[C@H]3O[C@@H](n4cc(C)c(=O)[nH]c4=O)C[C@@H]3O[PH](OCCC#N)(OC(C)[C@H]3O[C@@H](n4ccc(N)nc4=O)C[C@@H]3O[PH](OCCC#N)(OC[C@H]3O[C@@H](n4cc(C)c(=O)[nH]c4=O)C[C@@H]3O[PH](OCCC#N)(OC(C)[C@H]3O[C@@H](n4ccc(N)nc4=O)C[C@@H]3O[PH](OCCC#N)(OC[C@H]3O[C@@H](n4cc(C)c(=O)[nH]c4=O)C[C@@H]3O)N(C(C)C)C(C)C)N(C(C)C)C(C)C)N(C(C)C)C(C)C)N(C(C)C)C(C)C)N(C(C)C)C(C)C)N(C(C)C)C(C)C)N(C(C)C)C(C)C)N(C(C)C)C(C)C)N(C(C)C)C(C)C)N(C(C)C)C(C)C)N(C(C)C)C(C)C)N(C(C)C)C(C)C)N(C(C)C)C(C)C)[C@@H](CO)O2)c(=O)[nH]c1=O (stereo not given in full) |
| 21 | 18 | 17 | 19 | Cc1cn([C@H]2C[C@H](O[PH](OCCC#N)(OC[C@H]3O[C@@H](n4cc(C)c(=O)[nH]c4=O)C[C@@H]3O[PH](OCCC#N)(OC[C@H]3O[C@@H](n4cc(C)c(=O)[nH]c4=O)C[C@@H]3O[PH](OCCC#N)(OC[C@H]3O[C@@H](n4cc(C)c(=O)[nH]c4=O)C[C@@H]3O[PH](OCCC#N)(OC[C@H]3O[C@@H](n4cc(C)c(=O)[nH]c4=O)C[C@@H]3O[PH](OCCC#N)(OC(C)[C@H]3O[C@@H](N4C=CC(N)=N[C@@H]4O)C[C@@H]3O[PH](OCCC#N)(OC[C@H]3O[C@@H](n4cc(C)c(=O)[nH]c4=O)C[C@@H]3O[PH](OCCC#N)(OC[C@H]3O[C@@H](OCc4cn(-c5ccccc5C(N)=O)nn4)C[C@@H]3OP(=O)(O)OC[C@H]3O[C@@H](n4cc(C)c(=O)[nH]c4=O)C[C@@H]3O[PH](OCCC#N)(OC(C)[C@H]3O[C@@H](n4ccc(N)nc4=O)C[C@@H]3O[PH](OCCC#N)(OC[C@H]3O[C@@H](n4cc(C)c(=O)[nH]c4=O)C[C@@H]3O[PH](OCCC#N)(OC(C)[C@H]3O[C@@H](n4ccc(N)nc4=O)C[C@@H]3O[PH](OCCC#N)(OC[C@H]3O[C@@H](n4cc(C)c(=O)[nH]c4=O)C[C@@H]3O[PH](OCCC#N)(OC(C)[C@H]3O[C@@H](n4ccc(N)nc4=O)C[C@@H]3O[PH](OCCC#N)(OC[C@H]3O[C@@H](n4cc(C)c(=O)[nH]c4=O)C[C@@H]3O)N(C(C)C)C(C)C)N(C(C)C)C(C)C)N(C(C)C)C(C)C)N(C(C)C)C(C)C)N(C(C)C)C(C)C)N(C(C)C)C(C)C)N(C(C)C)C(C)C)N(C(C)C)C(C)C)N(C(C)C)C(C)C)N(C(C)C)C(C)C)N(C(C)C)C(C)C)N(C(C)C)C(C)C)N(C(C)C)C(C)C)[C@@H](CO)O2)c(=O)[nH]c1=O (stereo not given in full) |

The next lines start with the compound.

| Structure (SMILES) | Tm [1] [°C] | Tm [2] [°C] | Tm [3] [°C] | Tm [4] [°C] |
| --- | --- | --- | --- | --- |
| Cc1cn([C@H]2C[C@H](O[PH](OCCC#N)(OC[C@H]3O[C@@H](n4cc(C)c(=O)[nH]c4=O)C[C@@H]3O[PH](OCCC#N)(OC[C@H]3O[C@@H](n4cc(C)c(=O)[nH]c4=O)C[C@@H]3O[PH](OCCC#N)(OC[C@H]3O[C@@H](n4cc(C)c(=O)[nH]c4=O)C[C@@H]3O[PH](OCCC#N)(OC[C@H]3O[C@@H](n4cc(C)c(=O)[nH]c4=O)C[C@@H]3O[PH](OCCC#N)(OC(C)[C@H]3O[C@@H](n4ccc(N)nc4=O)C[C@@H]3O[PH](OCCC#N)(OC[C@H]3O[C@@H](n4cc(C)c(=O)[nH]c4=O)C[C@@H]3O[PH](OCCC#N)(OC[C@H]3O[C@@H](OCc4cn(-c5cccc(CO)c5)nn4)C[C@@H]3OP(=O)(O)OC[C@H]3O[C@@H](n4cc(C)c(=O)[nH]c4=O)C[C@@H]3O[PH](OCCC#N)(OC(C)[C@H]3O[C@@H](n4ccc(N)nc4=O)C[C@@H]3O[PH](OCCC#N)(OC[C@H]3O[C@@H](n4cc(C)c(=O)[nH]c4=O)C[C@@H]3O[PH](OCCC#N)(OC(C)[C@H]3O[C@@H](n4ccc(N)nc4=O)C[C@@H]3O[PH](OCCC#N)(OC[C@H]3O[C@@H](n4cc(C)c(=O)[nH]c4=O)C[C@@H]3O[PH](OCCC#N)(OC(C)[C@H]3O[C@@H](n4ccc(N)nc4=O)C[C@@H]3O[PH](OCCC#N)(OC[C@H]3O[C@@H](n4cc(C)c(=O)[nH]c4=O)C[C@@H]3O)N(C(C)C)C(C)C)N(C(C)C)C(C)C)N(C(C)C)C(C)C)N(C(C)C)C(C)C)N(C(C)C)C(C)C)N(C(C)C)C(C)C)N(C(C)C)C(C)C)N(C(C)C)C(C)C)N(C(C)C)C(C)C)N(C(C)C)C(C)C)N(C(C)C)C(C)C)N(C(C)C)C(C)C)N(C(C)C)C(C)C)[C@@H](CO)O2)c(=O)[nH]c1=O (stereo not given in full) | 25 | 23 | 22 | 23 |
| Cc1cn([C@H]2C[C@H](O[PH](OCCC#N)(OC[C@H]3O[C@@H](n4cc(C)c(=O)[nH]c4=O)C[C@@H]3O[PH](OCCC#N)(OC[C@H]3O[C@@H](n4cc(C)c(=O)[nH]c4=O)C[C@@H]3O[PH](OCCC#N)(OC[C@H]3O[C@@H](n4cc(C)c(=O)[nH]c4=O)C[C@@H]3O[PH](OCCC#N)(OC[C@H]3O[C@@H](n4cc(C)c(=O)[nH]c4=O)C[C@@H]3O[PH](OCCC#N)(OC(C)[C@H]3O[C@@H](n4ccc(N)nc4=O)C[C@@H]3O[PH](OCCC#N)(OC[C@H]3O[C@@H](n4cc(C)c(=O)[nH]c4=O)C[C@@H]3O[PH](OCCC#N)(OC[C@H]3O[C@@H](OCc4cn(-c5cccc(NC(N)=O)c5)nn4)C[C@@H]3OP(=O)(O)OC[C@H]3O[C@@H](n4cc(C)c(=O)[nH]c4=O)C[C@@H]3O[PH](OCCC#N)(OC(C)[C@H]3O[C@@H](n4ccc(N)nc4=O)C[C@@H]3O[PH](OCCC#N)(OC[C@H]3O[C@@H](n4cc(C)c(=O)[nH]c4=O)C[C@@H]3O[PH](OCCC#N)(OC(C)[C@H]3O[C@@H](n4ccc(N)nc4=O)C[C@@H]3O[PH](OCCC#N)(OC[C@H]3O[C@@H](n4cc(C)c(=O)[nH]c4=O)C[C@@H]3O[PH](OCCC#N)(OC(C)[C@H]3O[C@@H](n4ccc(N)nc4=O)C[C@@H]3O[PH](OCCC#N)(OC[C@H]3O[C@@H](n4cc(C)c(=O)[nH]c4=O)C[C@@H]3O)N(C(C)C)C(C)C)N(C(C)C)C(C)C)N(C(C)C)C(C)C)N(C(C)C)C(C)C)N(C(C)C)C(C)C)N(C(C)C)C(C)C)N(C(C)C)C(C)C)N(C(C)C)C(C)C)N(C(C)C)C(C)C)N(C(C)C)C(C)C)N(C(C)C)C(C)C)N(C(C)C)C(C)C)N(C(C)C)C(C)C)[C@@H](CO)O2)c(=O)[nH]c1=O (stereo not given in full) | 25 | 21 | 23 | 23 |
| Cc1cn([C@H]2C[C@H](O[PH](OCCC#N)(OC[C@H]3O[C@@H](n4cc(C)c(=O)[nH]c4=O)C[C@@H]3O[PH](OCCC#N)(OC[C@H]3O[C@@H](n4cc(C)c(=O)[nH]c4=O)C[C@@H]3O[PH](OCCC#N)(OC[C@H]3O[C@@H](n4cc(C)c(=O)[nH]c4=O)C[C@@H]3O[PH](OCCC#N)(OC[C@H]3O[C@@H](n4cc(C)c(=O)[nH]c4=O)C[C@@H]3O[PH](OCCC#N)(OC(C)[C@H]3O[C@@H](n4ccc(N)nc4=O)C[C@@H]3O[PH](OCCC#N)(OC[C@H]3O[C@@H](n4cc(C)c(=O)[nH]c4=O)C[C@@H]3O[PH](OCCC#N)(OC[C@H]3O[C@@H](CCc4cn(-c5cccc(NC(N)=O)c5)nn4)C[C@@H]3OP(=O)(O)OC[C@H]3O[C@@H](n4cc(C)c(=O)[nH]c4=O)C[C@@H]3O[PH](OCCC#N)(OC(C)[C@H]3O[C@@H](n4ccc(N)nc4=O)C[C@@H]3O[PH](OCCC#N)(OC[C@H]3O[C@@H](n4cc(C)c(=O)[nH]c4=O)C[C@@H]3O[PH](OCCC#N)(OC(C)[C@H]3O[C@@H](n4ccc(N)nc4=O)C[C@@H]3O[PH](OCCC#N)(OC[C@H]3O[C@@H](n4cc(C)c(=O)[nH]c4=O)C[C@@H]3O[PH](OCCC#N)(OC(C)[C@H]3O[C@@H](n4ccc(N)nc4=O)C[C@@H]3O[PH](OCCC#N)(OC[C@H]3O[C@@H](n4cc(C)c(=O)[nH]c4=O)C[C@@H]3O)N(C(C)C)C(C)C)N(C(C)C)C(C)C)N(C(C)C)C(C)C)N(C(C)C)C(C)C)N(C(C)C)C(C)C)N(C(C)C)C(C)C)N(C(C)C)C(C)C)N(C(C)C)C(C)C)N(C(C)C)C(C)C)N(C(C)C)C(C)C)N(C(C)C)C(C)C)N(C(C)C)C(C)C)N(C(C)C)C(C)C)[C@@H](CO)O2)c(=O)[nH]c1=O (stereo not given in full) | 27 | 23 | 28 | 23 |
